Reference: ChEMBL document CHEMBL3286196 (J Med Chem, 2014)
Active and inactive are the calls of the source. The calls are words filed in the database; no cut-off is given here.

How the values were obtained:
[1] = organism: Rattus norvegicus; experiment: Binding affinity to NADPH-reduced rat recombinant wild type TrxR after 30 mins by SDS-PAGE
Method in brief: (§1)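 Proteins were reduced, then incubated with the labelling compound for 30 min at room temperature. Samples were separated by SDS-PAGE. The gel was imaged by fluorescence and then stained with Coomassie Blue.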

[2] = tested on: T1, Thioredoxin reductase 1, cytoplasmic (Rattus norvegicus), O89049 [U498C]; experiment: Binding affinity to NADPH-reduced rat recombinant TrxR1 U498C mutant after 30 mins by SDS-PAGE; method in brief: as §1
T1 sequence (whole entry): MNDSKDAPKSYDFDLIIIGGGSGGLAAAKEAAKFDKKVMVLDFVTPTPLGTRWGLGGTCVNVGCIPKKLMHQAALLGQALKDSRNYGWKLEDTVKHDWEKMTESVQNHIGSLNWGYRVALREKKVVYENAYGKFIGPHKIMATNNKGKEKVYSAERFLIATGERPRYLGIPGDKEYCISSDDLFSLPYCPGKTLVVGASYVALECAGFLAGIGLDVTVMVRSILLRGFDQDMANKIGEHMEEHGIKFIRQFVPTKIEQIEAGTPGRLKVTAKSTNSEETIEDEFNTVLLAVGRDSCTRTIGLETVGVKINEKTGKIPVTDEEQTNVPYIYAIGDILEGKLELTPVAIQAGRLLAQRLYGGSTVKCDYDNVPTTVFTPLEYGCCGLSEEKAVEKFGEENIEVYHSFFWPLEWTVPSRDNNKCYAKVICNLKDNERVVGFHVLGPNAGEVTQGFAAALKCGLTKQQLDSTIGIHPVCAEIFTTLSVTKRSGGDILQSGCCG

[3] = tested on: HL-60; experiment: Cytotoxicity against human HL60 cells assessed as inhibition of proliferation after 48 hrs by MTT assay; assay type: functional, cell-based; settings: HL-60, 48 h
[4] = tested on: HL-60; experiment: Cytotoxicity against human HL60 cells assessed as inhibition of proliferation after 72 hrs by MTT assay; assay type: functional, cell-based; settings: HL-60, 72 h
[5] = Cytotoxicity against human […] cells assessed as inhibition of proliferation after 48 hrs by MTT assay; assay type: functional, cell-based
[6] = tested on: HeLa; experiment: Cytotoxicity against human HeLa cells assessed as inhibition of proliferation after 48 hrs by MTT assay; assay type: functional, cell-based
[7] = tested on: HepG2; experiment: Cytotoxicity against human HepG2 cells assessed as inhibition of proliferation after 48 hrs by MTT assay; assay type: functional, cell-based; settings: HepG2, 48 h

Row | SMILES | Activity [1] | Activity [2] | IC50 [3] [µM] | IC50 [4] [µM] | IC50 [5] [µM] | IC50 [6] [µM] | IC50 [7] [µM]
1 | Nc1ccc2c3c(cccc13)C(=O)N(CCCCCC(=O)Nc1ccc([As](O)O)cc1)C2=O | Active | Active | – | – | – | – | –
2 | Nc1ccc2c3c(cccc13)C(=O)N(CCCCCC(=O)Nc1ccc([As]3SCCCS3)cc1)C2=O | inactive | Active | – | – | – | – | –
3 | Nc1ccc([As](=O)(O)O)cc1 [ARSANILIC ACID] | – | – | > 10 | > 10 | > 10 | > 10 | > 10
4 | O=[As][As+](=O)[O-] (centres undefined) [ARSENIC TRIOXIDE] | – | – | 6.5 | 5.7 | > 10 | > 10 | > 10
